In ChEMBL document CHEMBL1134458, “Synthesis and structure-activity relationships of cetiedil analogues as blockers of the Ca(2+)-activated K+ permeability of erythrocytes” (J Med Chem, 2001) one finds logP and IC50 data, which are given here for 24 compounds.

Series [1] is described as follows: (§1) Partition coefficient (logP). The class given is physicochemical. The note with it: octanol/water. In short, it runs like this: (§2)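 Calculated, not measured, for the free base by summing Mannhold/Rekker revised hydrophobic fragmental constants.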
For series [2], the species on record is Oryctolagus cuniculus. Nature of the series: Inhibition of K+ loss from rabbit blood cells treated with [Ca2+] ionophore A-23187. The class given is functional. The gist of the method: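 Rabbit red cells were stored at 4 °C for up to 4 days, then suspended at ~1% hematocrit in low-K⁺ saline (0.1 mM KCl, 1 mM CaCl₂, inosine, Tris, pH 7.4) at 37 °C. They were preincubated 40–60 min with compound from DMSO stock (120 min for one; 3 min for highly lipophilic ones). A23187 2 μM was added, and K⁺ loss was read by K⁺ electrode over 3 min. Total K⁺ came from digitonin lysis, and loss was expressed as % of control.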

The nature of series [3]: as §1. The format is physicochemical. The note with it: octanol/water. The gist of the method: as §2
The source holds these as a separate data set.

For series [4], the species on record is Oryctolagus cuniculus. Nature of the series: Concentration required to cause 50% inhibition of K+ loss from rabbit blood cells treated with [Ca2+] ionophore A-23187. The class given is functional. The gist of the method: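 Rabbit red cells were stored at 4 °C for up to 4 days, then suspended at ~1% hematocrit in low-K⁺ saline (0.1 mM KCl, 1 mM CaCl₂, inosine, Tris, pH 7.4) at 37 °C. They were preincubated 40–60 min with compound from DMSO stock (120 min for one; 3 min for highly lipophilic ones). A23187 2 μM was added, and K⁺ loss was read by K⁺ electrode over 3 min. Total K⁺ came from digitonin lysis, and loss was expressed as % of control. Assays were run ≥3 times, and IC50 was fitted by Hill equation (common nH, 100% maximum).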

As to `O=C(OCCN1CCCCCC1)C1(Cc2ccc([N+](=O)[O-])cc2)c2ccccc2-c2ccccc21`, the figures for the logP in series [1] and in series [1] (read-out: logP) were 6.92 and 7.44, respectively. Moreover, in the series listed under Oryctolagus cuniculus [2], the IC50 (in general, the concentration that gives 50% inhibition) came out at 4.6 µM.

Consider `O=C(OCCN1CCCCCC1)C1(Cc2ccccc2)c2ccccc2-c2ccccc21`, for which the logP – broadly, a log measure of how a compound divides between an organic and an aqueous phase – in series [1] came out at 7.18; in series [1] (read-out: logP), 7.68. In addition, 4 µM corresponded to half-maximal inhibition in the series filed under Oryctolagus cuniculus [2] (IC50).

As for `O=C(OCCN1CCCCCC1)C1(Cc2ccc(Cl)cc2)c2ccccc2-c2ccccc21`, the results for the logP in series [1] and in series [1] (read-out: logP) were 7.89 and 8.41, respectively. In the series listed under Oryctolagus cuniculus [2], this compound gave an IC50 of 2.9 µM.

For `O=C(OCCN1CCCCCC1)C1(Cc2ccc(F)cc2)c2ccccc2-c2ccccc21`, the logP in series [1] is 7.32; in series [1] (read-out: logP), 7.92.

In the case of `O=C(Cc1ccsc1)OCCN1CCCCCC1`, the figures for the logP in series [1] and in series [1] (read-out: logP) were 3.55 and 3.45, respectively. In addition, in the series listed under Oryctolagus cuniculus [2], the IC50 came out at 142 µM.

As to `O=C(OCCN1CCCCCC1)C(C1CCCCC1)C1CCCCC1`, the logP is 6.86 in series [1] and 8.33 in series [1] (read-out: logP). Besides, the IC50 in the series filed under Oryctolagus cuniculus [2] amounted to 14 µM.

On to `O=C(OCCCN1CCCCCC1)C(c1ccccc1)(c1ccccc1)c1ccccc1`, for which the values for the logP in series [3] and in series [1] (read-out: logP) were 6.4 and 7.65, respectively. Further, the IC50 in the series filed under Oryctolagus cuniculus [4] turned out to be 9.2 µM.

Consider `O=C(OCCN1CCCCCC1)C(c1ccccc1)(c1ccccc1)c1ccccc1`, for which the lipophilicity (logP) in series [3] amounted to 6.69; in series [1] (read-out: logP), 7.14. In the series listed under Oryctolagus cuniculus [4], this compound gave an IC50 of 8.2 µM.

Turning to `O=C(OCCN1CCCCCC1)c1c2ccccc2cc2ccccc12`, the logP stood at 6.36 in series [3] and 6.45 in series [1] (read-out: logP). In the series filed under Oryctolagus cuniculus [4], this compound displayed an IC50 of 28 µM.

As to `O=C(OCCN1CCCCCC1)c1cccc2ccccc12`, the figures for the logP in series [1] and in series [1] (read-out: logP) were 5.18 and 5.16, respectively. The concentration for half-maximal inhibition (IC50) in the series filed under Oryctolagus cuniculus [2] is 222 µM.

Regarding `O=C(OCCN1CCCCCC1)C12C[C@H]3C[C@@H](C1)C[C@@H](C2)C3`, the lipophilicity (logP) is 4.38 in series [1] and 5.6 in series [1] (read-out: logP). Moreover, the IC50 in the series listed under Oryctolagus cuniculus [2] amounted to 178 µM.

`O=C(OCCN1CCCCCC1)c1ccc2ccccc2c1`: the logP in series [1] was determined as 5.18; in series [1] (read-out: logP), 5.16. For the same compound, in the series filed under Oryctolagus cuniculus [2], it took 285 µM to reach half-maximal inhibition (IC50).

`O=C(OCCN1CCCCCC1)C(c1ccccc1)C1CCCCC1` (stereo unspecified): the values for the logP in series [1] and in series [1] (read-out: logP) were 5.93 and 6.88, respectively. Besides, the IC50 in the series listed under Oryctolagus cuniculus [2] was 18 µM.

Take `O=C(CC1CCCCC1)OCCN1CCCCCC1`: the logP in series [1] turned out to be 4.93; in series [1] (read-out: logP), 5.18. Also, in the series listed under Oryctolagus cuniculus [2], the half-inhibitory concentration (IC50) was determined as 290 µM.

Take `O=C(OCCN1CCCCCC1)C(c1ccccc1)c1ccccc1`: the figures for the logP in series [1] and in series [1] (read-out: logP) were 5.25 and 5.44, respectively. The IC50 in the series listed under Oryctolagus cuniculus [2] came out at 164 µM.

Turning to `c1ccc(C(CCOCCN2CCCCCC2)(c2ccccc2)c2ccccc2)cc1`, the lipophilicity (logP) in series [3] amounted to 7.35; in series [1] (read-out: logP), 7.83. Besides, the midpoint of inhibition in the series listed under Oryctolagus cuniculus [4], the IC50, lay at 5.5 µM.

As to `O=C(CC(c1ccccc1)(c1ccccc1)c1ccccc1)OCCN1CCCCCC1`, the logP in series [3] was found to be 7.11; in series [1] (read-out: logP) it was 7.65. This compound also gave an IC50 in the series filed under Oryctolagus cuniculus [4] of 9.3 µM.

`O=C(CC(c1ccccc1)c1ccccc1)OCCN1CCCCCC1`: the figures for the logP in series [1] and in series [1] (read-out: logP) were 5.67 and 5.96, respectively. This compound also showed an IC50 in the series listed under Oryctolagus cuniculus [2] of 43 µM.

Turning to `O=C(OCCN1CCCCCC1)C(c1ccccc1)c1ccsc1` (stereo unspecified), the logP in series [1] stood at 4.9; in series [1] (read-out: logP), 5.15. Moreover, the IC50 in the series filed under Oryctolagus cuniculus [2] came to 47 µM.

On to `O=C(OCCN1CCCCCC1)C(c1ccsc1)C1CCCCC1` (stereo unspecified), for which the logP was determined as 5.98 in series [1] and 6.59 in series [1] (read-out: logP). In the series listed under Oryctolagus cuniculus [2], this compound registered an IC50 of 25 µM.

As to `COc1ccc(CC2(C(=O)OCCN3CCCCCC3)c3ccccc3-c3ccccc32)cc1`, the logP was 7.09 in series [1] and 7.75 in series [1] (read-out: logP). The compound further came in with a half-inhibitory concentration (IC50) in the series listed under Oryctolagus cuniculus [2] of 2.8 µM.

`C(#CCC1(Cc2ccccc2)c2ccccc2-c2ccccc21)CN1CCCCCC1`: the logP was determined as 7.9 in series [3] and 9.1 in series [1]. This compound gave a half-maximal inhibitory concentration (IC50) in the series filed under Oryctolagus cuniculus [4] of 1.5 µM.

For the compound `O=C(NCCN1CCCCCC1)C(c1ccsc1)C1CCCCC1` (stereo unspecified), the log partition coefficient (logP) in series [1] came out at 5.11; in series [1] (read-out: logP) it was 5.15. The compound further gave an IC50 in the series filed under Oryctolagus cuniculus [2] of 75 µM.

Consider `O=C(OCCN1CCCCCC1)C1c2ccccc2-c2ccccc21`, for which the lipophilicity (logP) was 5.24 in series [1] and 5.47 in series [1] (read-out: logP). Moreover, in the series listed under Oryctolagus cuniculus [2], the IC50 was determined as 42 µM.
